# Measured values from ChEMBL document CHEMBL4811254, “Beyond Basicity: Discovery of Nonbasic DENV-2 Protease Inhibitors with Potent Activity in Cell Culture” (J Med Chem, 2021).
# pEC50: −log10 of the molar value. Active and inactive are the calls of the source. The rule behind the calls is not given here.
# What was measured:
# [1] = target: Genome polyprotein (dengue virus type 2) (UniProt P29990); experiment: Inhibition of NS2B-NS3 protease in DENV2proHeLa system assessed as inhibition of luciferase signal at 12.5 uM incubated for 24 hrs by luciferase reporter gene assay; format: cell-based; conditions: HeLa
# Procedure, shortened: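 Stable DENV2proHeLa cells seeded at 2 × 10⁴/well and dosed immediately, then incubated 24 h at 37 °C. Cells lysed 15 min at room temperature. Luciferase read with coelenterazine (2.75 μM in PBS) injection, luminescence 5 s. Triplicates; percent inhibition calculated relative to untreated control; background from cell-free wells.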
# [2] = Cytotoxicity against human HeLa cells assessed as reduction in cell viability incubated for 24 hrs by CellTiter-Blue assay; format: cell-based
# Procedure, shortened: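 Viability by CellTiter-Blue in HeLa or Huh-7 cells exposed to compound dilutions. Plates run in parallel with the reporter assay (HeLa) or the virus titer assay (Huh-7).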
# [3] = target: Prothrombin (Homo sapiens) (UniProt P00734); experiment: Inhibition of thrombin in human plasma using Boc-Val-Pro-Arg-AMC as substrate at 25 uM preincubated with enzyme for 15 mins followed by substrate addition and measured for 15 mins by fluorimetric assay; format: cell-free; conditions: time 30.0 min
# Trypsin (Homo sapiens) = Trypsin (Homo sapiens) (UniProt P07477+P07478+P35030); experiment: Inhibition of trypsin (unknown origin) using Boc-Val-Pro-Arg-AMC as substrate at 50 uM preincubated with enzyme for 15 mins followed by substrate addition and measured for 15 mins by fluorimetric assay; format: protein assay; conditions: time 30.0 min
# Genome polyprotein = Genome polyprotein (dengue virus type 2, UniProt P29990); experiment: Inhibition of NS2B-NS3 protease in DENV2proHeLa system assessed as inhibition of luciferase signal incubated for 24 hrs by luciferase reporter gene assay; format: cell-based, HeLa
# Procedure, shortened: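 HeLa cells stably carrying the reporter system, 2 × 10⁴ per well, given inhibitor at seeding and held 24 h at 37 °C. Cells lysed 15 min at room temperature. Luciferase read for 5 s after injecting coelenterazine (2.75 μM in PBS). Triplicate wells per concentration; percent inhibition taken against untreated cells. EC50/EC90 from 4-parameter dose-response fit, background from cell-free wells subtracted.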
smiles,measurement,setting,value
CCCCCC(=O)N[C@H](C(=O)NCc1ccccc1)c1ccc(OCc2ccccc2)cc1,inhibition,[1],< 10%
same,CC50 at 24 h,[2],> 50 µM
same,inhibition,[3],inactive
same,inhibition,Trypsin (Homo sapiens),inactive
NC(=O)c1cccc(NC(=O)[C@@H](NC(=O)c2ccc3ccccc3c2)c2ccc(OCc3ccccc3)cc2)c1,inhibition,[1],71%
same,pEC50,Genome polyprotein,5.35
same,CC50 at 24 h,[2],> 100 µM
same,inhibition,[3],inactive
same,inhibition,Trypsin (Homo sapiens),inactive
NC(=O)c1ccc(CNC(=O)[C@@H](NCc2ccccc2)c2ccc(OCc3ccccc3)cc2)cc1,inhibition,[1],36%
same,CC50 at 24 h,[2],> 50 µM
same,inhibition,[3],inactive
same,inhibition,Trypsin (Homo sapiens),inactive
CCCCCC(=O)N[C@H](C(=O)NCc1ccc(OC)cc1)c1ccc(OCc2ccccc2)cc1,inhibition,[1],35%
same,pEC50,Genome polyprotein,4.55
same,CC50 at 24 h,[2],> 50 µM
same,inhibition,[3],inactive
same,inhibition,Trypsin (Homo sapiens),inactive
CC(C)CCOc1ccc(C(=O)N[C@H](C(=O)Nc2cccc(C(N)=O)c2)c2ccc(OCc3ccccc3)cc2)cc1,inhibition,[1],49%
same,CC50 at 24 h,[2],> 50 µM
same,inhibition,[3],inactive
same,inhibition,Trypsin (Homo sapiens),inactive
NC(=O)c1ccc(CNC(=O)[C@@H](NC(=O)/C=C/c2ccccc2)c2ccc(OCc3ccccc3)cc2)cc1,inhibition,[1],34%
same,CC50 at 24 h,[2],> 50 µM
same,inhibition,[3],inactive
same,inhibition,Trypsin (Homo sapiens),inactive
CCCCCC(=O)N[C@H](C(=O)Nc1ccc(OC)cc1)c1ccc(OCc2ccccc2)cc1,inhibition,[1],10%
same,CC50 at 24 h,[2],> 25 µM
same,inhibition,[3],inactive
same,inhibition,Trypsin (Homo sapiens),inactive
NC(=O)c1ccc(CNC(=O)[C@@H](NC(=O)C2CCC2)c2ccc(OCc3ccccc3)cc2)cc1,inhibition,[1],45%
same,CC50 at 24 h,[2],> 50 µM
same,inhibition,[3],inactive
same,inhibition,Trypsin (Homo sapiens),inactive
CCCCCC(=O)N[C@@H](Cc1ccccc1)C(=O)NCc1ccc(C(N)=O)cc1,inhibition,[1],< 10%
same,CC50 at 24 h,[2],> 50 µM
same,inhibition,[3],inactive
same,inhibition,Trypsin (Homo sapiens),inactive
CCCCCC(=O)N[C@H](C(=O)Nc1ccc(S(N)(=O)=O)cc1)c1ccc(OCc2ccccc2)cc1,inhibition,[1],< 10%
same,CC50 at 24 h,[2],> 50 µM
same,inhibition,[3],inactive
same,inhibition,Trypsin (Homo sapiens),inactive
CCCCCC(=O)N[C@H](C(=O)Nc1ccccc1C(N)=O)c1ccc(OCc2ccccc2)cc1,inhibition,[1],13%
same,CC50 at 24 h,[2],> 50 µM
same,inhibition,[3],inactive
same,inhibition,Trypsin (Homo sapiens),inactive
CCCCCC(=O)N[C@@H](C(=O)NCc1ccc(C(N)=O)cc1)c1ccc(OCc2ccc(C(F)(F)F)cc2)cc1,inhibition,[1],42%
same,CC50 at 24 h,[2],> 50 µM
same,inhibition,[3],inactive
same,inhibition,Trypsin (Homo sapiens),inactive
CCCCCC(=O)N[C@@H](C(=O)NCc1ccc(C(N)=O)cc1)c1ccc(OCc2ccccc2)cc1,inhibition,[1],35%
same,CC50 at 24 h,[2],> 50 µM
same,inhibition,[3],inactive
same,inhibition,Trypsin (Homo sapiens),inactive
CCCCCC(=O)N[C@H](C(=O)NCc1ccc(NC(N)=O)cc1)c1ccc(OCc2ccccc2)cc1,inhibition,[3],inactive
same,inhibition,Trypsin (Homo sapiens),inactive
CCCCCC(=O)N[C@H](C(=O)NCc1ccc(C(N)=O)cc1)c1ccccc1,inhibition,[1],15%
same,CC50 at 24 h,[2],> 50 µM
same,inhibition,[3],inactive
same,inhibition,Trypsin (Homo sapiens),inactive
CCCCCC(=O)N[C@H](C(=O)NCc1ccc(C(N)=O)cc1)c1ccc(C(F)(F)F)cc1,inhibition,[1],31%
same,CC50 at 24 h,[2],> 50 µM
same,inhibition,[3],inactive
same,inhibition,Trypsin (Homo sapiens),inactive
CCCCCC(=O)N[C@H](C(=O)NCc1ccc(C(=O)O)cc1)c1ccc(OCc2ccccc2)cc1,inhibition,[1],14%
same,CC50 at 24 h,[2],> 50 µM
same,inhibition,[3],inactive
same,inhibition,Trypsin (Homo sapiens),inactive
CCCCCC(=O)N[C@H](C(=O)NCCc1ccccc1)c1ccc(OCc2ccccc2)cc1,CC50 at 24 h,[2],< 12.5 µM
same,inhibition,[3],inactive
same,inhibition,Trypsin (Homo sapiens),inactive
COCCOCC(=O)N[C@H](C(=O)NCc1ccc(C(N)=O)cc1)c1ccc(OCc2ccccc2)cc1,inhibition,[1],27%
same,CC50 at 24 h,[2],> 50 µM
same,inhibition,[3],inactive
same,inhibition,Trypsin (Homo sapiens),inactive
Cc1ccc(C(=O)c2cc(O)c(O)c([N+](=O)[O-])c2)cc1 [TOLCAPONE],inhibition,[1],59%
same,pEC50,Genome polyprotein,5.15
same,CC50 at 24 h,[2],> 25 µM
CCCCCC(=O)N[C@H](C(=O)NCc1ccc(C(=O)NO)cc1)c1ccc(OCc2ccccc2)cc1,inhibition,[1],40%
same,CC50 at 24 h,[2],> 50 µM
same,inhibition,[3],inactive
same,inhibition,Trypsin (Homo sapiens),inactive
